Results from publication PMC3696402 (Neuropharmacology, 2013).

Tests used:
[1] = tested on: histamine H1 GPCRs; conditions: previous studies; ref Bucholtz et al., 2009; cited from earlier work
[2] = tested on: C57Bl/6J male mice; assay: DOI-elicited head-twitch response; format: in vivo; conditions: for DOI-elicited HTRs after oral administration: 30 mg/kg oral (gavage) 20 min before (−)-DOI 1.0 mg/kg; for Number of head-twitches: 10-min session; for DOI-elicited HTR (responses) after pretreatment: 30 mg/kg i.p. pretreatment before 1 mg/kg (−)-DOI; for ED50 value (±95% CL), 50% attenuation of the DOI-elicited response: i.p. pretreatment before 1 mg/kg (−)-DOI
Procedure, shortened: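 Male C57Bl/6J mice (Jackson, pair-housed, ~8 weeks old on arrival, ≥1 week acclimation), tested mid-light phase after 30 min room habituation. Test compound or saline (sterile saline, 0.01 ml/g) given i.p. 10 min, or orally by gavage 20 min, before (−)-DOI (0.1–1.0 mg/kg) or saline. Ten min after DOI, head twitches counted over 10 min by a blind observer. ED50 reported with 95% CL.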

[3] = tested on: C57Bl/6J male mice; assay: Locomotor activity; format: in vivo
[4] = biological target: T1, 5HT2A receptors (Homo sapiens, UniProt P28223); assay: Radioreceptor competition binding, [3H]-ketanserin, HEK membranes; conditions: read-out: 5HT2A Ki ± SEM; [3H]-ketanserin 2.0 nM, 1.0 h at 37°C
T1 sequence (P28223 whole entry, canonical isoform): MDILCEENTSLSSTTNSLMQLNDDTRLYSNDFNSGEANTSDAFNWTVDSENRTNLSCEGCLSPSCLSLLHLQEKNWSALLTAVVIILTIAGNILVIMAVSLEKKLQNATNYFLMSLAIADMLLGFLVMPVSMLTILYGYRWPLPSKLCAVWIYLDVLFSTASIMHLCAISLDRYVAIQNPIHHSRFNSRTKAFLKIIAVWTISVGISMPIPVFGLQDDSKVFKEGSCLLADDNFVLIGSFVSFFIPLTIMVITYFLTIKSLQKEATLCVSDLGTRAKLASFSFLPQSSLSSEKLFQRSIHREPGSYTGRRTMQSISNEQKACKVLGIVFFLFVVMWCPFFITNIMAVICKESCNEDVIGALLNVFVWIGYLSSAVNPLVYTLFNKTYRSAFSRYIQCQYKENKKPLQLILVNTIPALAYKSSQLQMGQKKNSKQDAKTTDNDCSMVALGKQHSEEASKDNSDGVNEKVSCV
Procedure, shortened: (§1)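 HEK-293 cells transiently transfected (Lipofectamine 2000, 24–48 h) with human receptor cDNA (5HT2C: unedited INI isoform). Membranes in 50 mM Tris, 10 mM MgCl2, 0.1 mM EDTA; 3–5 μg protein per well. Nonspecific binding defined with 10 μM mianserin. Separated by GF/B filtration with five 50 mM Tris-HCl washes, then scintillation counting. Triplicates, at least 3 experiments; IC50 converted to Ki by Cheng–Prusoff.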

[5] = biological target: T2, 5HT2B receptors (Homo sapiens, UniProt P41595); assay: Radioreceptor competition binding, [3H]-mesulergine, HEK membranes; conditions: read-out: 5HT2B Ki ± SEM; [3H]-mesulergine 1.95 nM, 1.0 h at 37°C
T2 sequence (P41595 whole entry): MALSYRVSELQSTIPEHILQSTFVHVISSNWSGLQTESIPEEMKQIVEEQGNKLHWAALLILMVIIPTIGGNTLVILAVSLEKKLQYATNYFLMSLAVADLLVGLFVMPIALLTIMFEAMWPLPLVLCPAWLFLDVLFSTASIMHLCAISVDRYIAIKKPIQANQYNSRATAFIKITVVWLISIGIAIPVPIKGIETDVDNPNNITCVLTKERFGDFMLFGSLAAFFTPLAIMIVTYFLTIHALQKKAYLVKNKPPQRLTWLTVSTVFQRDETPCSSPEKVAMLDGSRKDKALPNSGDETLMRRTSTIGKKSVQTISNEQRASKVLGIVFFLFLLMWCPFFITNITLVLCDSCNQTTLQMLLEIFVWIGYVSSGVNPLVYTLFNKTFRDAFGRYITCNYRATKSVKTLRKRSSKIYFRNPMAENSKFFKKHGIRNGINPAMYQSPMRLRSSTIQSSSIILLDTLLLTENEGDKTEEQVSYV
Procedure, shortened: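 Membranes came from HEK-293 cells transfected with 24 μg human 5HT2B cDNA (Lipofectamine 2000, 24–48 h) and collected in 50 mM Tris, 10 mM MgCl2, 0.1 mM EDTA. […] Nonspecific binding: 10 μM mianserin. Filtered on GF/B, washed five times with Tris-HCl, scintillation counted. Triplicates, ≥3 experiments.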

[6] = biological target: T3, 5HT2C receptors (Homo sapiens, UniProt P28335); assay: Radioreceptor competition binding, [3H]-mesulergine, HEK membranes; conditions: read-out: 5HT2C Ki ± SEM; [3H]-mesulergine 1.4 nM, 1.0 h at 37°C
T3 sequence (P28335 33-458): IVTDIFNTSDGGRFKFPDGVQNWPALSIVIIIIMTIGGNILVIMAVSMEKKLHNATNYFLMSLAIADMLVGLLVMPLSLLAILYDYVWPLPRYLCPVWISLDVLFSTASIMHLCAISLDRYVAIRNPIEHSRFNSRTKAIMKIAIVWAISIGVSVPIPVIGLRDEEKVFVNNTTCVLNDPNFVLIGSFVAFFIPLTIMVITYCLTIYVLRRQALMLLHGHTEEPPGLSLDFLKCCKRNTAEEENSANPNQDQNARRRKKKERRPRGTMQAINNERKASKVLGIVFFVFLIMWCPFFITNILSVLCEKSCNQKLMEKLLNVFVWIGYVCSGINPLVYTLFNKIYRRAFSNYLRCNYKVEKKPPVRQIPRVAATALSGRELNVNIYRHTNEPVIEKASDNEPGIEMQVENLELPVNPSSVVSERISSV
Procedure, shortened: as §1

[7] = biological target: T1, 5HT2A receptors; assay: PLC activation and [3H]-IP formation in HEK cells; format: cell-based; conditions: for 5HT2A Function (activation of PLC/IP formation): at 10 μM
[8] = biological target: T2, 5HT2B receptors; assay: PLC activation and [3H]-IP formation in HEK cells; format: cell-based; conditions: at 10 μM
[9] = biological target: T3, 5HT2C receptors; assay: PLC activation and [3H]-IP formation in HEK cells; format: cell-based; conditions: for EC50: read-out: 5HT2C EC50±SEM, [3H]-IP formation, 30 min incubation
[10] = tested on: C57Bl/6J male mice; assay: Palatable meal eating; format: in vivo; conditions: for Eating (pellets consumed) as % of baseline levels: 24 mg/kg i.p. 15 min before 30-min access to Crunchies; for ED50 value (±95% CL), 50% attenuation of consumption: i.p. 15 min before 30-min access to Crunchies
Procedure, shortened: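 Singly housed male C57Bl/6J mice (Harlan) with chow and water ad lib. In home cages, 10 sweet pellets (~190 mg, 3.5 kcal/g) were offered five days/week, with access tapered to 30 min/day. After ~2 weeks of stable intake, test compound was given i.p. (2 ml/kg, sterile saline) 15 min before access. Pellets eaten were counted. ED50 reported with 95% CL.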

[11] = biological target: adenosine, adrenergic, benzodiazepine, cholinergic, dopamine, GABAA, histamine H2, H3, H4, NMDA/PCP, opiate, and serotonin 5-HT1A, 5-HT1B, receptors; assay: Preliminary off-target binding studies; conditions: read-out: Ki (off-target receptors), comparatively low (Ki > 0.5 μM) or very low (Ki > 1 μM) affinity, initial results, PDSP 2012
[12] = 30 mg/kg oral pretreatment before 1.0 mg/kg DOI
[13] = 3 mg/kg i.p. with DOI (1 mg/kg)
[14] = 10 mg/kg i.p. with DOI (1 mg/kg)
[15] = 10 mg/kg i.p. with saline (no DOI)
[16] = 30 mg/kg i.p. with DOI (1 mg/kg)
[17] = 30 mg/kg i.p. with saline (no DOI)

SMILES | Affinity at histamine H1 GPCRs [1] | DOI-elicited HTRs after oral administration [2] | Distance travelled (mean ± s.e.m.) [3, 12] [cm] | Ki [4] [nM] | Ki [5] [nM] | Ki [6] [nM] | 5HT2A Function (activation of PLC/IP formation) [7] | 5HT2B Function (activation of PLC/IP formation) [8] | Function at the 5HT2C receptor (efficacy compared to 5HT) [9] | EC50 [9] [nM] | DOI-elicited HTR (responses) after pretreatment [2] | ED50 value (±95% CL), 50% attenuation of the DOI-elicited response [2] | Distance travelled (mean ± s.e.m.) [3, 13] [cm] | Distance travelled (mean ± s.e.m.) [3, 14] [cm] | Distance travelled (mean ± s.e.m.) [3, 15] [cm] | Distance travelled (mean ± s.e.m.) [3, 16] [cm] | Distance travelled (mean ± s.e.m.) [3, 17] [cm] | Eating (pellets consumed) as % of baseline levels [10] [%] | ED50 value (±95% CL), 50% attenuation of consumption [10] | Ki [11] [nM] | other results
CN(C)[C@@H]1Cc2ccccc2[C@@H](c2ccccc2)C1 (relative stereo) [(−)-trans-PAT, (−)-(2S, 4R)-trans-4-phenyl-N,N-dimethyl-2-aminotetralin, reference compound] | high affinity |  |  |  |  |  |  |  |  |  |  |  |  |  |  |  |  |  |  |  | 
CN(C)[C@H]1Cc2ccccc2[C@H](c2ccc(Cl)cc2)C1 (stereo in doubt) [(±) p-Cl-PAT, racemic trans-4-(4′-chlorophenyl)-N,N-dimethyl-2-aminotetralin] | high affinity | 13.25 | 1662 ± 468 |  |  |  |  |  |  |  |  |  |  |  |  |  |  |  |  |  | 
COc1cc(CC(C)N)c(OC)cc1I.Cl (single isomer, unassigned; (-)) [(−)-DOI, (−)-2,5-dimethoxy-4-iodoamphetamine hydrochloride, reference compound] |  |  |  |  |  |  |  |  |  |  |  |  |  |  |  |  |  |  |  |  | Number of head-twitches ([2]; 0.1 mg/kg (−)-DOI preceded by a saline injection): 6; Number of head-twitches ([2]; 0.3 mg/kg (−)-DOI preceded by a saline injection): 22; Number of head-twitches ([2]; 1.0 mg/kg (−)-DOI preceded by a saline injection): 45; Number of HTRs ([2]; (−)-DOI 1.0 mg/kg following oral saline administration): 37.5; Distance travelled (mean ± s.e.m.) ([3]; saline pretreatment, (−)-DOI 0.1 mg/kg): 2829 ± 481 cm; Distance travelled (mean ± s.e.m.) ([3]; saline pretreatment, (−)-DOI 0.3 mg/kg): 2804 ± 353 cm; Distance travelled (mean ± s.e.m.) ([3]; saline pretreatment, (−)-DOI 1.0 mg/kg): 3626 ± 392 cm
CN(C)[C@@H]1Cc2ccccc2[C@@H](c2ccc(Cl)cc2)C1 (stereo in doubt) [(−)-p-Cl-PAT, (−)-(2S, 4R)-trans-4-(4′-chlorophenyl)-N,N-dimethyl-2-aminotetralin] |  | 18.25 | 1944 ± 654 | 240 ± 32 | 300 ± 30 | 130 ± 16 | No Activation ^1 | No Activation ^1 | partial agonists | 1650 ± 149 | 13 | 20.1 (14.0–28.8) mg/kg | 3386 ± 150 | 3064 ± 309 | 3097 ± 937 | 1889 ± 191 | 1994 ± 165 | 36.4 | 21.3 (18.5–24.4) mg/kg | > 500 | 
CN(C)[C@H]1Cc2ccccc2[C@H](c2ccc(Cl)cc2)C1 (stereo in doubt) [(+)-p-Cl-PAT, (+)-(2R, 4S)-trans-4-(4′-chlorophenyl)-N,N-dimethyl-2-aminotetralin] |  | 8.5 | 1586 ± 398 | 42 ± 6 | 80 ± 10 | 45 ± 7 | No Activation | No Activation ^1 | partial agonists | 140 ± 20 | 3.3 | 8.2 (5.4–12.4) mg/kg | 3523 ± 518 | 2557 ± 99 | 2142 ± 124 | 1329 ± 434 | 870 ± 502 | 15.9 | 14.8 (11.8–18.7) mg/kg | > 500 | pA2 (competitive antagonism of 5HT activation of 5HT2A-mediated [3H]-IP formation) ([7]; Schild analysis versus 5HT): 6.21 ± 0.55; Potency at 5HT2C relative to (−)-p-Cl-PAT ([9]; ratio of EC50 values): about 12 times; Distance travelled (mean ± s.e.m.) ([3]; 3 mg/kg i.p. with saline (no DOI)): 2216 ± 98 cm
